The source made the active and inactive calls. The rule behind the calls is not given here.
Key:
Protein O-GlcNAcase = target: T1, Protein O-GlcNAcase (Homo sapiens, UniProt O60502); assay: Inhibition of human O-GlcNAcase after 5 mins by Lineweaver-Burke plot analysis
T1 sequence (O60502 whole entry): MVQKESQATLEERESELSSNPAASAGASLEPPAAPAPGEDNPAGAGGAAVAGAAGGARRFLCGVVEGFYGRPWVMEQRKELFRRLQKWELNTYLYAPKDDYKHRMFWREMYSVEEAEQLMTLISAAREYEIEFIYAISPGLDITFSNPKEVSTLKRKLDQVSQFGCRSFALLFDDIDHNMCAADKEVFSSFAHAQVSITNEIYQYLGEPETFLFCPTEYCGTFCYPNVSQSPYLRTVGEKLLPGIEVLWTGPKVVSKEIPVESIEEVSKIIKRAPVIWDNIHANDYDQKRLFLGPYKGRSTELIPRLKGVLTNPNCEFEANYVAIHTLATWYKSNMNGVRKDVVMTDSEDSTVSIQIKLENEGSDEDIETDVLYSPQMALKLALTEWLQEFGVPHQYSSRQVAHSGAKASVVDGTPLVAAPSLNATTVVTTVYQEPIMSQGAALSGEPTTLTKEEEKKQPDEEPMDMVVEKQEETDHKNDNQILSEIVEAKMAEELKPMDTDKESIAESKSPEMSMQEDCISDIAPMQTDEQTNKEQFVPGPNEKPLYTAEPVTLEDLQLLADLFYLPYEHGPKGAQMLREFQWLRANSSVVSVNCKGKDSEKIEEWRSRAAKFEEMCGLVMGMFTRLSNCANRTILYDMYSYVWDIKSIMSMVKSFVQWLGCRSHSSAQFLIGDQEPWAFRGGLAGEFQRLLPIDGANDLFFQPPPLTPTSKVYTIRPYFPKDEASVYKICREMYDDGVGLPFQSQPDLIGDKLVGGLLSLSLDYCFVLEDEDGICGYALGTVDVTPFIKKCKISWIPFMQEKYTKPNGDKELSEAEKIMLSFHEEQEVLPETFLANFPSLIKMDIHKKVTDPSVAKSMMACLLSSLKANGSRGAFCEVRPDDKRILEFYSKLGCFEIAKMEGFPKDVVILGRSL

[1] = target: 3-phosphoinositide-dependent protein kinase 1 (Mus musculus) (UniProt Q9Z2A0); assay: Activation of PDK1
Sequence of 3-phosphoinositide-dependent protein kinase 1 (Mus musculus) (Q9Z2A0 whole entry, looked up): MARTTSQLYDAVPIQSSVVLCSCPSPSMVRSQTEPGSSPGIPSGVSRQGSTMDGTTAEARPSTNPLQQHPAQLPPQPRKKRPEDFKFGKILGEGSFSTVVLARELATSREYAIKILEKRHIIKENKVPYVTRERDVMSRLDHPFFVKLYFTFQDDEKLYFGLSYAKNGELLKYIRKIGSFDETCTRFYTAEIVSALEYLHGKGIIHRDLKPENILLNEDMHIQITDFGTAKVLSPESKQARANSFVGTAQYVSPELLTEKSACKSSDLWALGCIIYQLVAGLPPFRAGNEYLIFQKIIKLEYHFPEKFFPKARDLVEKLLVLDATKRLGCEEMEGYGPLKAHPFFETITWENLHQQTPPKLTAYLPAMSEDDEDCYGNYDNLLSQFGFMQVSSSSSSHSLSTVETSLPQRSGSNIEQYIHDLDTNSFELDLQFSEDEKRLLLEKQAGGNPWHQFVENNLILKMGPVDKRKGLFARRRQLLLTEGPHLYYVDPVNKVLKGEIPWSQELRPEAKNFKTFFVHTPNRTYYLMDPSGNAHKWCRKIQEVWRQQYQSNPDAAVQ

HeLa = assay: Induction of hyper-O-GlcNAc-ylation in human HeLa cells assessed as increase of O-GlcNAc level at 40 uM after 48 hrs Western blotting; assay type: functional, cell-based
How it was run: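 HeLa cells seeded at 1.0 × 10^5 per well in DMEM + 10% FBS, ±40 μM inhibitor, 37 °C, 2 days. Washed in PBS, pelleted and lysed with M-PER reagent. Equal protein (20 μg) separated on 10% gel. Western blot with RL2 anti-O-GlcNAc (1:1000) and IR-dye anti-mouse secondary; infrared imaging.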

HT-29 = assay: Induction of hyper-O-GlcNAc-ylation in human HT-29 cells assessed as increase of O-GlcNAc level at 40 uM after 48 hrs Western blotting; assay type: functional, cell-based
How it was run: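 HT-29 cells seeded at 1.0 × 10^5 per well in McCoy's 5a + 10% FBS, with or without 40 μM inhibitor, 37 °C for 2 days. Lysed in Tris pH 8.0/DTT/Triton X-100 with protease inhibitors and sonicated. 20 μg protein per lane run on 10% SDS gel and blotted. Probed with anti-O-GlcNAc RL2 (1:1000) and IR-dye anti-mouse secondary; infrared imaging.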

[2] = target: T2, Beta-hexosaminidase subunit beta (Homo sapiens) (UniProt P07686); assay: Inhibition of human placental lysosomal hexosaminidase B at 5 uM
T2 sequence (whole entry): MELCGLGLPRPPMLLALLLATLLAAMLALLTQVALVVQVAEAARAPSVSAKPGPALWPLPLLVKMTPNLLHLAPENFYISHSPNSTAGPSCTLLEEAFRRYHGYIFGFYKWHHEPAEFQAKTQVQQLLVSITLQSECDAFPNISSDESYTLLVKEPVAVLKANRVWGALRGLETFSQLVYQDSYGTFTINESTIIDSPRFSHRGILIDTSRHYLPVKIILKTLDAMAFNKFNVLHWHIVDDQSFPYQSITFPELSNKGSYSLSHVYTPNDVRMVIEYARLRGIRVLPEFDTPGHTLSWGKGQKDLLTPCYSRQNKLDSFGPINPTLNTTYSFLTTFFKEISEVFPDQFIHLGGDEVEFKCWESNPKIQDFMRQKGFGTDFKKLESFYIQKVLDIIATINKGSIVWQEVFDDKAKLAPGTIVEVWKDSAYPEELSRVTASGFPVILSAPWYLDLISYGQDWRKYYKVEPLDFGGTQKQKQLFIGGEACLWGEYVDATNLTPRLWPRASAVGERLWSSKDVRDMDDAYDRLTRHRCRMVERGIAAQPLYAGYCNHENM

3T3-L1 = assay: Effect on GLUT4 level in mouse differentiated 3T3L1 cells; assay type: functional, cell-based
How it was run: (§1)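 Differentiated 3T3-L1 adipocytes (day 8) were held 16 h in serum-free DMEM with 4 mM glucose, with or without 40 μM inhibitor. They were re-fed and stimulated with 30 nM insulin for 20 min. Surface GLUT4 was photolabeled with 250 μM Bio-ATB-BMPA at 300 nm. Lysate (600 μg) underwent streptavidin pull-down and anti-GLUT4 immunoblotting, and surface GLUT4 was compared with untreated cells.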

[3] = target: T3, Solute carrier family 2, facilitated glucose transporter member 4 (Mus musculus) (UniProt P14142); assay: Inhibition of insulin-induced GLUT4 translocation into plasma membrane of mouse differentiated 3T3L1 cells at 40 uM after 16 hrs by Western blotting relative to control; conditions: 3T3-L1; how it was run: as §1
T3 sequence (whole entry): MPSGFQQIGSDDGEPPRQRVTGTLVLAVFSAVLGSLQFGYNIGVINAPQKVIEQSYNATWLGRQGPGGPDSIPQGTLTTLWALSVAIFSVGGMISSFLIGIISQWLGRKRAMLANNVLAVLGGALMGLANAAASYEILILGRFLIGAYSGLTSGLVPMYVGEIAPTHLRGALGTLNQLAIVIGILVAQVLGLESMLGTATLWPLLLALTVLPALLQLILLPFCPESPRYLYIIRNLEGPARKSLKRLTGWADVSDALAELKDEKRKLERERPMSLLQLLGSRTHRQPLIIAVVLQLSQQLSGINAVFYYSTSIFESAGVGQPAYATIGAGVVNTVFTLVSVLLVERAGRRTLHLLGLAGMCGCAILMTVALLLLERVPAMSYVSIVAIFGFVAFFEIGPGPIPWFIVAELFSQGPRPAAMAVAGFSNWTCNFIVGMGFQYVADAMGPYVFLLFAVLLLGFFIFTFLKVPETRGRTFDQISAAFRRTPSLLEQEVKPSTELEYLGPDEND

[4] = target: RAC-alpha serine/threonine-protein kinase (Mus musculus) (UniProt P31750); assay: Activation of AKT
Sequence of RAC-alpha serine/threonine-protein kinase (Mus musculus) (P31750 whole entry, looked up): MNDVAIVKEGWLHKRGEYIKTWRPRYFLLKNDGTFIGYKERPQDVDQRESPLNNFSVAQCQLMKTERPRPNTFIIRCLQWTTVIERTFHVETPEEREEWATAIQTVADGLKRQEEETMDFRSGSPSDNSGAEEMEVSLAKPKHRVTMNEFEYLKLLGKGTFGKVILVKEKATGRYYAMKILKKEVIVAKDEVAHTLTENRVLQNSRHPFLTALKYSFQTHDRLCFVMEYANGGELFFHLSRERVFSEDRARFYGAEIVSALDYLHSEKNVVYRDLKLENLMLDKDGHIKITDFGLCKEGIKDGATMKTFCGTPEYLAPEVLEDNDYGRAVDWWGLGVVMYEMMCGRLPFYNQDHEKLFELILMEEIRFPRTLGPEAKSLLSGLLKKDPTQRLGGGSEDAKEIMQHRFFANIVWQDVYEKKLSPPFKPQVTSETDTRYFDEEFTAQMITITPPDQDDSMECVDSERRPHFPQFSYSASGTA

[5] = target: T4, Beta-hexosaminidase subunit alpha (Homo sapiens) (UniProt P06865); assay: Inhibition of human placental lysosomal hexosaminidase A at 5 uM
T4 sequence (whole entry): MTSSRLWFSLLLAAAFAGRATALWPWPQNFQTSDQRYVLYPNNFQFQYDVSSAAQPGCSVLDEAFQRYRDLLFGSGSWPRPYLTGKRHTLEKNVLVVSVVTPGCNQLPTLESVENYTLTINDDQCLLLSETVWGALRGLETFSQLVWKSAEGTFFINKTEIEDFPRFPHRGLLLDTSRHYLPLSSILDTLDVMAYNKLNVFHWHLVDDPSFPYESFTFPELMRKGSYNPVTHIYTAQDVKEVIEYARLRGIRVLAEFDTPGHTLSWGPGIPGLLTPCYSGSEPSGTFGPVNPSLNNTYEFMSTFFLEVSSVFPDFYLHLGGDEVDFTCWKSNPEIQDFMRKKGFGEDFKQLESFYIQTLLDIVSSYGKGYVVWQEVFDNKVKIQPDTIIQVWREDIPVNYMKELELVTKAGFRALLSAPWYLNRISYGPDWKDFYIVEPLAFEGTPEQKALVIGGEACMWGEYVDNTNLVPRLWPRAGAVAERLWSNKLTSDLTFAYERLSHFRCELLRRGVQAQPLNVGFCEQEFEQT
How it was run: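 Human placental Hex A was incubated with 50 μM fluorescein di(GlcNAc) substrate ± 5 μM inhibitor in 100 mM citrate/phosphate pH 6.5 without GalNAc at 37 °C for 30 min. The reaction was stopped with 0.5 M Na2CO3 and read by fluorescence (ex 485 / em 535 nm). Percent inhibition was taken against activity without inhibitor.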

[6] = Competitive inhibition of Streptomyces plicatus hexosaminidase

Compound	Ki (Protein O-GlcNAcase) [µM]	Activity [1]	Activity (HeLa)	Activity (HT-29)	inhibition [2]	Activity (3T3-L1)	inhibition [3] [%]	Activity [4]	inhibition [5]	Ki [6] [µM]
CC1=N[C@@H]2[C@@H](O)[C@H](O)[C@@H](CO)O[C@@H]2[Se]1	0.7	Active	Active	Active	Active	inactive	16.3	Active	Active	170
CC1=N[C@@H]2[C@@H](O)[C@H](O)[C@@H](CO)O[C@@H]2S1		Active	Active	Active	Active	inactive	43	Active	Active	20
